The text below walks through data of PMC11489560 (Molecular Therapy, 2024).

For one assay, the system named is hippocampal slices. In words: Effect of BDNF on LTP in hippocampal slices. Further details: species or system rat. As to conditions: control conditions (vehicle-exposed slices); BDNF 30 ng/mL. A digest of the protocol: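 Acute hippocampal slices from male Wistar rats (7-10 weeks) recovered at least 60 min in gassed aCSF at 22°C-24°C, then exposed 3 h at room temperature to vehicle (PBS, pH 7.4). BDNF was tested in separate slices from the same rats. LTP magnitude was the normalized change in mean fEPSP slope 50-60 min post-induction versus the 10 min before induction.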

A further assay concerns hippocampal synaptosomes. Put plainly: [3H]Glutamate release from hippocampal synaptosomes, effect of BDNF. As to conditions: control conditions; BDNF 30 ng/mL. Further details: species or system rat. The gist of the method: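 Hippocampal slices from male Wistar rats (7-10 weeks) were exposed 3 h to vehicle (PBS), then synaptosomes were isolated via 45% Percoll in KHR. Synaptosomes (1-2 mg/mL protein) equilibrated 5 min at 37°C in oxygenated aCSF and were loaded with [3H]glutamate, then given two K+ depolarizations. Release was expressed as % of total radioactivity per time point, and internal control curves from the same batch were subtracted. The BDNF effect was the integrated S2 peak area above basal tritium release.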

B1: brain-derived neurotrophic factor (protein, UniProt P23560 19-247, looked up)
Neurotrophic factor BDNF …: APMKEANIRGQGGLAYPGVRTHGTLESVNGPKAGSRGLTSLADTFEHVIEELLDEDQKVRPNEENNKDADLYTSRVMLSSQVPLEPPLLFLLEEYKNYLDAANMSMRVRRHSDPARRGELSVCDSISEWVTAADKKTAVDMSGGTVTVLEKVPVSKGQLKQYFYETKCNPMGYTKEGCRGIDKRHWNSQCRTTQSYVRALTMDSKKRIGWRFIRIDTSCVCTLTIKRGR
For the molecule B1, the LTP magnitude result with hippocampal slices is recorded as “potentiated”. In the assay on hippocampal synaptosomes, the “K+-evoked glutamate release” value is “potentiated”.
